# ChEMBL document CHEMBL4406834, “Phenylthiazoles with nitrogenous side chain: An approach to overcome molecular obesity” (Eur J Med Chem, 2019)
# Columns and labels:
# [1] = system: Staphylococcus aureus; assay: Antibacterial activity against methicillin-resistant Staphylococcus aureus NRS384 USA300 after 18 to 20 hrs by broth microdilution assay; format: functional
# In short: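 Broth microdilution per CLSI. Strains grown aerobically overnight on tryptone soy agar at 37 °C, adjusted to 0.5 McFarland, then diluted in cation-adjusted Mueller-Hinton broth to about 5 × 10^5 CFU/mL. Compounds (10 mg/mL DMSO stocks) serially diluted. Incubated aerobically at 37 °C for 18-20 h. MIC is the lowest concentration with no visible growth.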
# [2] = Aqueous solubility of the compound in phosphate buffered saline assessed as concentration that produces no precipitate measured as OD at 540 nm; format: physicochemical
solubility kinetic [2] [µM],Compound,MIC [1] [µg/mL]
–,C/C(=N\NC(=N)N)c1sc(-c2ccc(N3CCCCCCC3)cc2)nc1C,128
2.7,C/C(=N\NC(=N)N)c1sc(-c2ccc(C3CCCCC3)cc2)nc1C,–
–,C/C(=N\NC(=N)N)c1sc(-c2ccc(N3CCCCCC3)cc2)nc1C,> 128
–,C/C(=N\NC(=N)N)c1sc(-c2ccc(N3CCOCC3)cc2)nc1C,> 128
–,C/C(=N\NC(=N)N)c1sc(-c2ccc(N3CCC(Br)CC3)cc2)nc1C,8
–,C/C(=N\NC(=N)N)c1sc(-c2ccc(N3CCC4CCCCC4C3)cc2)nc1C (centres undefined),> 128
–,C/C(=N\NC(=N)N)c1sc(-c2ccc(N3CCC3)cc2)nc1C,> 128
–,C/C(=N\NC(=N)N)c1sc(-c2ccc(-n3ccnc3)cc2)nc1C,16
–,C/C(=N\NC(=N)N)c1sc(-c2ccc(N3CC(O)C3)cc2)nc1C,64
